STAT3 inh = STAT3 signaling inhibition; actives 0.89% (n = 190,000); inhibition, % at 5.5 µM; U3A cells, IL-6 STAT3-luciferase reporter, luminescence; host cell line lacks STAT1; AID 862;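 active = inhibition above the mean inhibition across all screened compounds plus 3 SD, cut at about 44% in these data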;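 also: 0% = DMSO only wells and 100% = 100 µM nifuroxazide control wells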
APP 5'UTR act = APP 5'UTR luciferase reporter activation | SH-SY5Y APP 5'UTR luciferase reporter, luminescence; zero percent = DMSO vehicle wells | activation, % at 2 µM | actives 1% (n = 190,000) | AID 1276;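 active = activation above a set limit, based on mean plus 3 SD of controls, cut at about 140% in these data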
STAT3 act = STAT3 signaling activation | U3A cells, IL-6 STAT3-luciferase reporter, luminescence; 100% = signal with IL-6 EC80 alone | activation (% of control), % at 5.6 µM | actives 0.91% (n = 190,000) | AID 871;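 active = activation above the screen-wide mean of compound activation plus 3 SD, cut at about 130% in these data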;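 also: 0% = background luminescence of wells with medium and substrate only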
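Material: STAT3-luciferase reporter U3A cells; Probe or stimulus: IL-6 (33 ng/mL); Incubation: compound pre-incubation 1 h before IL-6, then 6 h stimulation at 37 °C; Technique: luminescence from STAT3-driven luciferase reporter; Evaluation: % activation versus median of IL-6-stimulated wells; Controls: IL-6-only high control.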
NF-kB neuron act = raises NF-kB expression in human neuronal cells | NF-kB reporter expression; stronger effect = higher value | fold change at 12.5 µM | actives 1.6% (n = 190,000); in the data active = fold change above about 3.3
STAT1 act = activators of IFN-gamma induced STAT1 signaling | AID 932 | NIH 3T3 STAT1-luciferase reporter, luminescence; 100% = IFN-gamma alone, no compound | activation (% of control), % at 5.5 µM | actives 2.6% (n = 200,000);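 active = activation above the screen-wide mean activation plus 3 SD, cut at about 130% in these data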;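 also: raw ratio to IFN-gamma control signal so 100% means no change and 0% no light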
STAT1 blocker = reduces IFN-gamma driven STAT1 reporter signal. actives 0.35% (n = 200,000). inhibition, % at 5.5 µM. AID 920. NIH 3T3 STAT1-luciferase reporter, luminescence;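 active = inhibition above a set limit, the mean inhibition across all tested compounds plus 3 SD, cut at about 34% in these data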;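 also: 0% = IFN-gamma with DMSO and 100% = IFN-gamma with 300 µM nifuroxazide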
STAT1 act conf = STAT1 activation, confirmation assay; shares compounds with STAT1 act; NIH 3T3 STAT1-luciferase reporter, IFN-gamma potentiation, luminescence; 100% = IFN-gamma EC80 alone, no compound; activation (% of control), % at 5.7 µM; actives 97% (n = 1,200);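 active = activation above a set limit carried over from the earlier primary STAT1 screen, cut at about 140% in these data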;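 also: simple ratio to median IFN-gamma plus DMSO wells so 0% means no light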
NFkB act STAT1ct = NF-kappaB activation in STAT1 activator counter-screen; shares compounds with STAT1 act; HEK293T NF-kB luciferase reporter, TNF-alpha stimulated, luminescence; 100% = TNF-alpha with vehicle only; activation (% of control), % at 5.7 µM; actives 43% (n = 1,200); AID 1306;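 active = activation above the mean of solvent-only control wells plus 3 SD, set per campaign, cut at about 130% in these data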;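 also: TNF-alpha given at a submaximal dose yielding about 80% of full reporter signal; values are well signal over median control so 100% means no change and 0% no light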
STAT3 act STAT1c = counter-screen for STAT1 activators: human STAT3 activation; shares compounds with STAT1 act; U3A cells STAT3-luciferase reporter, IL-6, luminescence; cells lack STAT1; 100 = IL-6 alone, no compound effect; activation (% of control), % at 5.7 µM; actives 46% (n = 1,200);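 active = activation above the solvent-only control well mean plus 3 SD, set per plate batch, cut at about 110% in these data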;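 also: 0% = no luminescence and 100% = median IL-6 plus DMSO wells; higher means more STAT3 reporter activation so hits are non-selective activators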
* hit, by the source's call; x = not tested or not shown. In the library only some 5.1% were active in any assay of this set; here they are far more common.

SMILES	STAT3 inh	APP 5'UTR act	STAT3 act	NF-kB neuron act	STAT1 act	STAT1 blocker	STAT1 act conf	NFkB act STAT1ct	STAT3 act STAT1c
N=C(SC1CC(=O)N(c2ccc(F)cc2)C1=O)N1N=C(c2ccccc2)CC1c1ccccc1 (stereo unspecified)	-4	-11	108	1.1	95	2	x	x	x
Cc1ccc(NC(=O)c2ccn(C)n2)c(Br)c1	23	142*	80	7*	155*	-58	198*	116	97
O=C(OCc1ccccc1)C1=NNC2C(=O)N(Cc3ccccc3)C(=O)C12 (stereo unspecified)	1	-8	103	1.3	102	-6	x	x	x
CNCc1nc2ccccc2[nH]1	1	-17	101	1	104	-4	x	x	x
CC(C)N=Cc1c(O)[nH]c2ccccc12	28	-4	81	1.4	96	4	x	x	x
COc1ccc(OC)c(-c2cnc(OC(C)(C)C)nc2OC(C)(C)C)c1	1	-35	100	1	99	1	x	x	x
COc1ccc(NC(=O)CCC(=O)N(Cc2ccc(OC)c(OC)c2)c2nccs2)c(OC)c1	6	-2	97	1.3	90	11	x	x	x
O=C(CNC(=O)c1ccc(-c2ccccc2)cc1)OCc1ccc(Br)cc1	19	10	87	1.4	106	-7	x	x	x
Clc1ccc2c(NCc3ccco3)ncnc2c1	22	12	83	0.82	85	16	x	x	x
CC(=O)Nc1cccc(-c2csc(Nc3ccc(Cl)cn3)n2)c1	5	182*	96	6.5*	202*	-108	249*	161*	102
Brc1ccc(COc2ncnc3ccccc23)cc1	2	-14	98	1.7	103	-4	x	x	x
Cc1cc(NC(=O)COC(=O)C2CCC(=O)N2)c([N+](=O)[O-])cc1C (stereo unspecified)	-4	6	105	1.2	99	0	x	x	x
N#C/C(=C\c1ccco1)c1nc2ccccc2s1	-24	138*	120	1.1	173*	-83	218*	131	142*
O=C(Cc1ccc(-c2ccccc2)cc1)OCC(=O)N1CCCC1=O	12	-8	92	1.4	98	2	x	x	x
Cc1cc(/C=N/NC(=O)c2nn(C)cc2Cl)c(C)n1-c1cccc(Br)c1	-6	4	109	1.5	159*	-65	113	108	91
COc1ccc(OCCSc2ncccn2)cc1	0	160*	102	4.1*	154*	-51	181*	127	120*
NC(=O)c1ccccc1N/C=C/C(=O)c1ccc(F)cc1	39	136*	69	4.2*	154*	-59	189*	112	91
Cc1ccc2[nH]c3c(c2c1)CC/C(=C/c1ccccc1)C3=O	11	-3	91	1.5	120	-22	x	x	x
CCOCC(=O)Nc1c(C(=O)Nc2ccc3c(c2)OCCO3)oc2ccccc12	7	129	100	1.4	155*	-60	160*	142*	103
O=c1/c(=C/c2ccc([N+](=O)[O-])cc2)sc2n1CCCN=2	9	21	96	1.8	157*	-62	183*	135*	97
Cc1ccc(CC(=O)Nc2cccnc2)cc1	8	-4	96	0.85	96	2	x	x	x
Nc1nn(-c2ccccc2)c(N)c1N=Nc1ccccc1	-20	3	121	8.1*	202*	-116	228*	126	115*
O=C(c1cc(-c2ccc(Cl)c(Cl)c2)on1)N1CCCCC1	7	37	98	3.2	159*	-65	188*	137*	114*
Cc1cccc(NC(=O)Nc2ccc(C)cc2Br)c1	2	82	101	1.6	123	-26	x	x	x
COc1cc(/C=N/O)ccc1OCc1ccccc1Cl	15	186*	91	7.2*	182*	-92	191*	125	120*
SMILES	STAT3 inh	APP 5'UTR act	STAT3 act	NF-kB neuron act	STAT1 act	STAT1 blocker	STAT1 act conf	NFkB act STAT1ct	STAT3 act STAT1c
COc1ccc(Nc2nc(-c3ccc(OC)cc3)cs2)cc1	12	137*	94	x	151*	-55	182*	142*	99
Clc1ccc(/C=N/Nc2ncnc3ccccc23)cc1Cl	-26	x	127	4.9*	158*	-63	208*	151*	135*
S=C(c1ccc(-c2ccc(Cl)cc2)o1)N1CCCCC1	12	184*	97	4.9*	181*	-87	222*	138*	115*
O=c1oc2ccccc2cc1-c1nnc(NCc2ccco2)s1	12	147*	91	5.4*	154*	-66	188*	139*	112*
O=C(CN1C(=O)NC2(CCCCCC2)C1=O)c1ccc2c(c1)OCCO2	-7	100	109	2.5	160*	-65	178*	136*	126*
Brc1ccc(-c2csc(N3CCOCC3)n2)cc1	21	107	88	3.4*	151*	-58	190*	137*	101
C=CS(=O)(=O)c1ccc(Oc2ccc(S(=O)(=O)C=C)cc2)cc1	40	-90	67	0.99	323*	-246	189*	79	114*
CCc1ccc(-c2cn3c(n2)SCC3)cc1	26	100	79	7.2*	154*	-56	200*	130	96
Cc1cccc2c1-c1sc(C(=O)Nc3nccs3)cc1CO2	23	96	85	2.2	160*	-66	190*	127	94
O=C(Nc1ccccc1)c1ccc(=O)n(Cc2ccc(F)c(F)c2)c1	-1	-1	103	0.78	94	6	x	x	x
c1ccc(Cn2c(-c3ccco3)nc3nc4ccccc4nc32)cc1	3	61	102	2.1	152*	-58	158*	127	115*
Cc1cccc(Nc2nc3ccccc3s2)c1C	22	158*	82	9.2*	174*	-84	218*	151*	108
O=Cc1cn(-c2ccccc2)nc1-c1ccc2c(c1)OCCO2	-8	140*	108	6.9*	160*	-75	193*	134*	110
